The record followed here is ChEMBL document CHEMBL3045688, “Cytotoxic and insecticidal activities of derivatives of harmine, a natural insecticidal component isolated from Peganum harmala” (2010).

Values after ≈ are worked out from the molar mass of the structure shown. Active and inactive are the calls of the source. No cut-off for these calls is given here.

The test system of test [1] is Culex quinquefasciatus. The test is described as follows: Insecticidal activity against fourth-instar larval stage of Culex quinquefasciatus assessed as increase in mortality after 2 to 24 hr. It is filed as functional, organism-based. In a few lines: (§1)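 Early 4th-instar Culex pipiens quinquefasciatus larvae, 20 per bowl in 10 mL test solution. Compounds taken from a 10 g/L DMSO/acetone stock into water with 0.5% Tween-80 (final 1, 10, 50, 100 mg/L), held at 27 °C. Dead larvae, those unable to reach the surface on shaking, counted at 0, 2, 12 and 24 h. Abbott-corrected against solvent control, triplicate; LC50/LC90 by probit regression.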

In test [2] the test system is Culex quinquefasciatus. Kind of test: Insecticidal activity against fourth-instar larval stage of Culex quinquefasciatus assessed as increase in mortality at 50 to 100 mg/L after 24 hr. It counts as functional, organism-based. In a few lines:
as §1

The subject of test [3] is Lipaphis erysimi. Kind of test: Insecticidal activity against Lipaphis erysimi (mustard aphids) assessed as increase in mortality at 50 to 200 mg/L after 24 to 48 hr. It counts as functional, organism-based. In a few lines: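 Apterous adult Lipaphis erysimi reared on mustard leaves. Leaf discs carrying 30–50 aphids dipped 3 s in aqueous suspensions (10 g/L DMSO/acetone stock, 0.5% emulsifier) at 50, 100, 200 mg/L final, blotted, held at 25 ± 1 °C and 50–60% RH. Mortality scored at 24 and 48 h, corrected against solvent control. Triplicate; LC50/LC90 by probit–log concentration regression.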

In test [4] the test system is Culex quinquefasciatus. The test is described as follows: Insecticidal activity against fourth-instar larval stage of Culex quinquefasciatus assessed as mortality at 1 mg/L after 24 hr. It is filed as functional. In a few lines:
(§2)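 Early 4th-instar Culex pipiens quinquefasciatus from laboratory cultures, 20 per bowl in 10 mL test solution at 27 °C. Compounds from a 10 g/L DMSO–acetone stock suspended in water with 0.5% Tween-80 to 1, 10, 50 or 100 mg/L final. Dead larvae, those unable to reach the surface on shaking, counted at 0, 2, 12 and 24 h. Abbott-corrected against solvent control; triplicate; probit analysis.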

Test [5] deals with Lipaphis erysimi. Kind of test: Insecticidal activity against Lipaphis erysimi (mustard aphids) assessed as mortality at 200 mg/L after 48 hr. It counts as functional. The note with it: in Brassica. In a few lines:
(§3)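 Apterous adult Lipaphis erysimi reared on mustard leaves. Compounds from a 10 g/L DMSO–acetone stock suspended in water with 0.5% emulsifier to 50, 100 or 200 mg/L. Leaf discs carrying 30–50 aphids were dipped 3 s and blotted, then held at 25 ± 1 °C and 50–60% RH. Mortality scored at 24 and 48 h and corrected against solvent control. Triplicate; LC50/LC90 by probit–log concentration regression.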

The subject of test [6] is Lipaphis erysimi. Kind of test: Insecticidal activity against Lipaphis erysimi (mustard aphids) assessed as increase in mortality after 48 hr. It is filed as functional.
In test [7] the test system is Culex quinquefasciatus. The test is described as follows: Insecticidal activity against fourth-instar larval stage of Culex quinquefasciatus assessed as increase in mortality at 50 mg/L after 24 hr. It is filed as functional, organism-based. In a few lines:
as §1

In test [8] the test system is Lipaphis erysimi. The test is described as follows: Insecticidal activity against Lipaphis erysimi (mustard aphids) assessed as mortality at 50 mg/L after 24 hr. It is filed as functional. The settings on record: in Brassica. In a few lines:
as §3

The test system of test [9] is Culex quinquefasciatus. Kind of test: Insecticidal activity against fourth-instar larval stage of Culex quinquefasciatus assessed as mortality at 100 mg/L after 24 hr. It is filed as functional. In a few lines: as §2
In test [10] the test system is Culex quinquefasciatus. The test is described as follows: Insecticidal activity against fourth-instar larval stage of Culex quinquefasciatus assessed as increase in mortality after 24 hr. It counts as functional. In a few lines:
as §2

Test [11] relates to Sf9. Kind of test: Cytotoxicity against Spodoptera frugiperda (fall armyworm) Sf9 cells assessed as growth inhibition at 1 to 200 mg/L after 6 to 24 hr by MTT assay. It is filed as functional, cell-based. In a few lines: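 Sf9 insect cells grown at 27 °C in TC-199-MK with 10% FCS, L-glutamine and penicillin–streptomycin–neomycin. Log-phase cells exposed to compounds (DMSO stock, 1% final solvent), 6, 12 or 24 h. MTT (5 mg/mL stock) added for a further 3 h, formazan dissolved in DMSO, A570 read. Inhibition = (A control − A treated)/A control ×100. Solvent-only control, triplicate.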
For orientation: Formazan colour is commonly taken as a measure of viable cells.

Test [12] in a line: Cytotoxicity against Spodoptera frugiperda (fall armyworm) Sf9 cells assessed as growth inhibition at 200 mg/L after 24 hr by MTT assay. It counts as functional. The note with it: for inhibition of growth at 200 µg/mL: Spodoptera frugiperda, Sf9, 24 h, read-out: GI. In a few lines: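 Sf9 cells kept at 27 °C in TC-199-MK with 10% FCS, L-glutamine and penicillin–streptomycin–neomycin. Log-phase cells in 96-well plates were exposed for 6, 12 or 24 h to compounds diluted in medium from a 1,000 mg/L DMSO stock, with 1% DMSO final; DMSO alone as control. MTT added for 3 h, formazan dissolved in DMSO, A570 read. Inhibition % = (Acontrol−Atreatment)/Acontrol×100. Run in triplicate.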

The mortality is the percentage killed. As for `COC(=O)C1Cc2c([nH]c3ccccc23)C(c2ccccc2)N1` (stereo unspecified), the Activity entry in test [1] was “Dose-dependent effect”. The outcome in [2] and in test [3] was Active. The mortality at 1 µg/mL in [4] is below 34.9%.

The LC50 is the concentration lethal to half of the exposed cells or organisms. As to `COC(=O)c1cc2c([nH]c3ccccc32)c(-c2ccccc2)n1`, the mortality at 200 µg/mL in test [5] amounted to 75.8%. Further, the LC90 is 418.63 µg/mL (≈ 1380 µM) in [6] and 295.13 µg/mL (≈ 976 µM) in test [10]. Moreover, the 50% lethal concentration (LC50) in [6] (Lipaphis erysimi, in Brassica, 48 h) was determined as 68 µg/mL (≈ 225 µM); in test [10] (Culex quinquefasciatus, Instar larval stage, 24 h), 24 µg/mL (≈ 79.3 µM). The Activity result in [1] is “Dose-dependent effect”. In addition, the outcome in test [7] was Active. The mortality at 50 µg/mL in [8] was 15.3%. Also, the mortality at 1 µg/mL in test [4] is below 34.9%. Besides, in test [9], the mortality at 100 µg/mL amounted to 80.5%.

Take `COC(=O)C1Cc2c([nH]c3ccccc23)C(C(Cl)(Cl)Cl)N1` (stereo unspecified): the Activity entry in test [1] was “Dose-dependent effect”. Besides, the outcome in test [2] and in test [3] was Active. Further, the “growth inhibition (GI)” value in test [11] is “inactive”. Further, the mortality at 1 µg/mL in [4] was below 34.9%.

On to `COc1cc(C2NC(C(=O)O)Cc3c2[nH]c2ccccc32)ccc1O` (stereo unspecified), for which the Activity result in test [1] was “Dose-dependent effect”. For the same compound, the outcome in [2] and in [3] was Active. The mortality at 1 µg/mL in [4] was below 34.9%.

`Cc1nc(C(=O)O)cc2c1[nH]c1ccccc12` [HARMAN-3-CARBOXYLIC ACID]: the Activity result in test [1] was “Dose-dependent effect”. Moreover, the result in test [2] and in test [3] was Active. Also, the mortality at 1 µg/mL in test [4] is below 34.9%.

As to `O=C(O)C1Cc2c([nH]c3ccccc23)C(c2ccccc2)N1` (stereo unspecified), the mortality at 200 µg/mL in test [5] amounted to 87.3%. Also, the LC90 in [6] amounted to 240.1 µg/mL (≈ 821 µM); in [10] it was 88.29 µg/mL (≈ 302 µM). In addition, the Activity entry in [1] was “Dose-dependent effect”. The result in [7] was Active. In addition, the mortality at 50 µg/mL in [8] stood at 36.4%. Also, in [4], the mortality at 1 µg/mL was below 34.9%. In addition, the inhibition of growth at 200 µg/mL in [12] was 71.5%. The mortality at 100 µg/mL in test [9] is 93.3%.

As for `COC(=O)c1cc2c([nH]c3ccccc32)c(-c2ccc(Cl)cc2)n1`, the Activity result in test [1] was “Dose-dependent effect”. Further, the result in [2] and in test [3] was Active. The mortality at 1 µg/mL in test [4] was below 34.9%.

For the compound `CC1NC(C(=O)O)Cc2c1[nH]c1ccccc21` (stereo unspecified), the Activity result in test [1] is “Dose-dependent effect”. Besides, the outcome in test [2] and in test [3] was Active. The mortality at 1 µg/mL in test [4] was below 34.9%.

`COc1ccc2c(c1)[nH]c1c(C)nccc12` [HARMINE]: in test [5], the mortality at 200 µg/mL came to 49.6%. The outcome in [2] and in [3] was Active. Further, in test [12], the Imax is given as 40.31%.

Turning to `COC(=O)C1Cc2c([nH]c3ccccc23)CN1` (stereo unspecified), the Activity result in [1] is “Dose-dependent effect”. The result in test [2] and in [3] was Active. The mortality at 1 µg/mL in [4] was below 34.9%.

As to `COC(=O)C1Cc2c([nH]c3ccccc23)C(c2ccc(O)c(OC)c2)N1` (stereo unspecified), in test [1], the Activity result is “Dose-dependent effect”. Besides, the outcome in test [2] and in test [3] was Active. In addition, the mortality at 1 µg/mL in [4] is below 34.9%.

In the case of `COC(=O)c1cc2c([nH]c3ccccc32)c(C)n1`, in [1], the Activity entry was “Dose-dependent effect”. For the same compound, the result in test [2] and in [3] was Active. Further, the mortality at 1 µg/mL in test [4] was below 34.9%.

For `O=C(O)C1Cc2c([nH]c3ccccc23)C(C(Cl)(Cl)Cl)N1` (stereo unspecified), the Activity result in test [1] was “Dose-dependent effect”. Also, the outcome in test [2] and in [3] was Active. Moreover, the mortality at 1 µg/mL in test [4] was below 34.9%.

As to `COC(=O)c1cc2c([nH]c3ccccc32)c(-c2ccccc2O)n1`, the Activity entry in test [1] is “Dose-dependent effect”. Also, the outcome in [2] and in test [3] was Active. In addition, the mortality at 1 µg/mL in test [4] is below 34.9%.

As for `COC(=O)c1cc2c([nH]c3ccccc32)c(-c2c(C)nn(-c3ccccc3)c2Cl)n1`, the Activity result in [1] was “Dose-dependent effect”. The outcome in test [2] and in test [3] was Active. For the same compound, the mortality at 1 µg/mL in test [4] was below 34.9%. Further, in test [12], the inhibition of growth at 200 µg/mL was 60.9%.

In the case of `O=C(O)C1Cc2c([nH]c3ccccc23)CN1` (stereo unspecified), the Activity result in test [1] was “Dose-dependent effect”. In addition, the result in [2] and in test [3] was Active. Besides, the mortality at 1 µg/mL in test [4] was below 34.9%.

Turning to `COC(=O)C1Cc2c([nH]c3ccccc23)C(C)N1` (stereo unspecified), the Activity entry in [1] was “Dose-dependent effect”. Besides, the outcome in test [2] and in test [3] was Active. For the same compound, the mortality at 1 µg/mL in [4] is below 34.9%.
